This passage reports IC50 and IC70 results from ChEMBL document CHEMBL1134638, “Synthetic 2-aroylindole derivatives as a new class of potent tubulin-inhibitory, antimitotic agents” (J Med Chem, 2001).

Converted amounts (≈) assume the structure as drawn.

One assay concerns HeLa. Nature of the assay: In vitro inhibitory activity against HeLa/KB cells using XTT proliferation assay. To be noted: Homo sapiens. The class given is functional, cell-based. The method in brief: (§1)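 XTT proliferation assay measuring cellular metabolic activity after 48 h incubation with compound. Compounds dissolved in DMSO at 1 mg/mL stock. IC50 or estimates obtained by nonlinear regression. Each experiment at least in duplicate.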

The test system of a further assay is SK-OV-3. Nature of the assay: In vitro inhibitory activity against SK-OV-3 cells using XTT proliferation assay. The class given is functional, cell-based. The conditions noted are these: Homo sapiens. Summed up:
as §1

A further assay has as its target Tubulin beta chain (Bos taurus, UniProt Q6B856). Nature of the assay: Inhibition of tubulin polymerization. Type of assay: functional.
The subject of a further assay is Tumor Cell line. Nature of the assay: Mean cytotoxicity against a panel of human tumor cell lines. Type of assay: functional. Summed up:
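Modified propidium iodide assay quantifying dead cells by DNA/RNA staining, run on a human tumor cell panel (breast, colon, stomach, lung, melanoma, ovary, renal, soft tissue lines). Growth inhibition expressed as % T/C; IC70 per line from concentration-viability plots. Mean IC70 is the geometric mean across lines; unreached values set to the lowest or highest concentration tested.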

The target of a further assay is Tubulin (Bos taurus, UniProt Q6B856+Q862L2+Q862F3). Kind of assay: Inhibition of tubulin polymerization; No effect at a concentration up to 10 uM. The class given is functional.

Tubulin beta chain, sequence (Q6B856 whole entry): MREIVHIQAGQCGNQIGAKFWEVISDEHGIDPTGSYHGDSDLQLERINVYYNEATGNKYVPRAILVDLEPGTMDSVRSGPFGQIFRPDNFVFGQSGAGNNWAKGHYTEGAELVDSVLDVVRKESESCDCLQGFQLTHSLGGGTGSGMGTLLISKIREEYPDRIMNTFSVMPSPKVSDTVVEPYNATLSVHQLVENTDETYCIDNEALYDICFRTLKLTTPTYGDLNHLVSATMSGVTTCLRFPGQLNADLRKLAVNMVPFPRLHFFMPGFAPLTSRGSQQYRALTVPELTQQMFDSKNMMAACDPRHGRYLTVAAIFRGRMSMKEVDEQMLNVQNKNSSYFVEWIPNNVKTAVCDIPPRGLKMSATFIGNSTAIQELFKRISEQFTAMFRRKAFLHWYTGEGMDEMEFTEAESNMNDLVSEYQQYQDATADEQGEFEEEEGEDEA

For `COc1ccc2[nH]c(C(=O)c3ccccc3F)cc2c1`, the IC50 was determined as 370 nM in the assay with HeLa, 740 nM in the assay with SK-OV-3 and 1000 nM at Tubulin beta chain.

As for `COc1ccc2[nH]c(C(=O)c3ccc(Cl)c(Cl)c3)cc2c1`, the IC70 in the assay on Tumor Cell line was determined as 1.34 µg/mL (≈ 4.19 µM). Moreover, the IC50 with HeLa was determined as 100 nM; in the assay with SK-OV-3 it was 100 nM; against Tubulin beta chain, 2500 nM.

Take `COc1ccc2[nH]c(C(=O)c3cc(C)ccc3C)cc2c1`: the results for the IC50 in the assay with HeLa, with SK-OV-3 and on Tubulin beta chain were 720 nM, 720 nM and 5200 nM, respectively.

Take `COc1cc2c(c(OC)c1OC)-c1ccc(OC)c(=O)cc1[C@@H](NC(C)=O)CC2` [COLCHICINE]: the values for the IC50 with HeLa and in the assay on SK-OV-3 were 23 nM and 20 nM, respectively.

Turning to `COc1ccc2[nH]c(C(=O)c3cccc(N)c3C)cc2c1`, the results for the half-maximal inhibitory concentration (IC50) in the assay on HeLa, in the assay with SK-OV-3 and at Tubulin beta chain were 11400 nM, 11400 nM and more than 10000 nM, respectively.

On to `COc1ccc2[nH]c(C(=O)c3cccc(OC)c3OC)cc2c1`, for which the IC50 in the assay with HeLa was 6400 nM; with SK-OV-3 it was 3200 nM; at Tubulin beta chain it was more than 10000 nM.

`COc1ccc2[nH]c(C(=O)c3ccc(Br)cc3)cc2c1` had an IC70 in the assay on Tumor Cell line of 2.56 µg/mL (≈ 7.75 µM). For the same molecule, the IC50 came to 910 nM in the assay with HeLa, 910 nM in the assay on SK-OV-3 and 4300 nM against Tubulin beta chain.

As to `COc1ccc2[nH]c(C(=O)c3ccccc3C)cc2c1`, the IC50 is 1210 nM in the assay on HeLa, 380 nM in the assay with SK-OV-3 and 4800 nM at Tubulin beta chain.

`COc1ccccc1C(=O)c1cc2cc(C)ccc2[nH]1`: the IC70 with Tumor Cell line is 2.03 µg/mL (≈ 7.65 µM). Moreover, the concentration for half-maximal inhibition (IC50) with HeLa was determined as 380 nM; in the assay with SK-OV-3, 750 nM; at Tubulin beta chain, 3500 nM.

As for `COc1ccc2[nH]c(C(=O)c3cccc(OCc4ccccc4)c3)cc2c1`, the IC50 was more than 8600 nM with HeLa, more than 8600 nM with SK-OV-3 and “No effect” at Tubulin.

For `CCCCCOc1ccc(C(=O)c2cc3cc(OC)ccc3[nH]2)cc1`, the results for the IC50 in the assay on HeLa, in the assay with SK-OV-3 and at Tubulin were more than 9500 nM, more than 9500 nM and “No effect”, respectively.

`COc1ccc2[nH]c(C(=O)c3ccc(OC)c(OC)c3OC)cc2c1` returned an IC70 with Tumor Cell line of 0.73 µg/mL (≈ 2.14 µM). For the same molecule, the IC50 in the assay with HeLa is 59 nM; in the assay on SK-OV-3, 88 nM; against Tubulin beta chain it was more than 10000 nM.

For `COc1ccc2[nH]c(C(=O)c3cccc(OC)c3[N+](=O)[O-])cc2c1`, the IC50 in the assay with HeLa was more than 9800 nM; in the assay on SK-OV-3 it was more than 9800 nM; on Tubulin beta chain it was more than 10000 nM.

As for `COc1ccc2[nH]c(C(=O)c3ccc(C(C)(C)C)cc3)cc2c1`, the IC50 was more than 10400 nM with HeLa, more than 10400 nM with SK-OV-3 and “No effect” against Tubulin.

In the case of `COc1ccc2[nH]c(C(=O)c3cccc(N)c3)cc2c1`, the concentration for half-maximal inhibition (IC50) in the assay on HeLa came out at 340 nM; in the assay on SK-OV-3, 230 nM; on Tubulin beta chain it was 990 nM.

In turn, `COc1ccc2[nH]c(C(=O)c3cccc4ccccc34)cc2c1` gave an IC70 in the assay with Tumor Cell line of 0.88 µg/mL (≈ 2.92 µM).

On to `COc1cc(OC)cc(C(=O)c2cc3cc(OC)ccc3[nH]2)c1`, for which the figures for the IC50 in the assay with HeLa, in the assay on SK-OV-3 and against Tubulin beta chain were 19 nM, 19 nM and 810 nM, respectively.

On to `COc1ccc2[nH]c(C(=O)c3cccc(O)c3)cc2c1`, for which the IC50 amounted to 220 nM in the assay with HeLa, 220 nM in the assay with SK-OV-3 and 660 nM against Tubulin beta chain.

For `COc1ccc2[nH]c(C(=O)c3ccc(Cl)cc3)cc2c1`, the IC50 in the assay on HeLa is 3500 nM; with SK-OV-3 it was 1750 nM; against Tubulin beta chain, 5000 nM.

In the case of `COc1ccc2c(c1)cc(C(=O)c1ccccc1)n2CCN1CCOCC1`, the IC70 with Tumor Cell line came out at 2.95 µg/mL (≈ 8.09 µM).

With `CCc1ccc(C(=O)c2cc3cc(OC)ccc3[nH]2)cc1`, the figures for the IC50 in the assay with HeLa, with SK-OV-3 and on Tubulin beta chain were 8900 nM, 11500 nM and more than 10000 nM, respectively.

On to `COc1ccccc1C(=O)c1cc2ccccc2[nH]1`, for which the IC50 with HeLa is more than 12700 nM; in the assay on SK-OV-3 it was more than 12700 nM; at Tubulin beta chain it was more than 10000 nM.

For `COc1cc(C(=O)c2cc3ccccc3[nH]2)cc(OC)c1OC`, the IC50 is 6420 nM in the assay with HeLa, 9640 nM in the assay on SK-OV-3 and “No effect” against Tubulin.

`COc1cc(OC)c(OC)c(C(=O)c2cc3cc(OC)ccc3[nH]2)c1`: the IC50 in the assay on HeLa is 8790 nM; in the assay on SK-OV-3 it was 9370 nM; against Tubulin, “No effect”.

Take `COc1ccc2[nH]c(C(=O)c3cccc([N+](=O)[O-])c3)cc2c1`: the 70% effect level with Tumor Cell line (IC70) was put at 1.4 µg/mL (≈ 4.73 µM). Also, the IC50 turned out to be 100 nM in the assay on HeLa, 100 nM in the assay with SK-OV-3 and 850 nM against Tubulin beta chain.

In the case of `COc1ccc2[nH]c(C(=O)c3cccc([N+](=O)[O-])c3C)cc2c1`, the IC50 was more than 10300 nM in the assay with HeLa, more than 10300 nM in the assay on SK-OV-3 and more than 10000 nM at Tubulin beta chain.

For `COc1ccc2[nH]c(C(=O)c3cccc(OC(F)(F)F)c3)cc2c1`, the IC50 with HeLa was found to be 270 nM; in the assay with SK-OV-3, 210 nM; on Tubulin beta chain, 1700 nM.

For `COc1ccc2[nH]c(C(=O)c3ccc(OC)c(OC)c3)cc2c1`, the IC50 in the assay on HeLa came out at 1320 nM; with SK-OV-3, 1640 nM; against Tubulin beta chain it was 810 nM.

Consider `COc1ccc2[nH]c(C(=O)c3cccc(F)c3)cc2c1`, for which the IC50 with HeLa amounted to 26 nM; in the assay with SK-OV-3, 15 nM; at Tubulin beta chain it was 390 nM.

The molecule `COc1ccc2[nH]c(C(=O)c3ccccc3OC)cc2c1` displayed an IC70 in the assay on Tumor Cell line of 0.35 µg/mL (≈ 1.24 µM). In addition, the IC50 in the assay on HeLa was determined as 36 nM; with SK-OV-3, 110 nM; on Tubulin beta chain it was 1290 nM.

In the assay on Tumor Cell line, `COc1cc(C(=O)c2cc3cc(C)ccc3[nH]2)cc(OC)c1OC` gave an IC70 of 1.17 µg/mL (≈ 3.6 µM). For the same molecule, the IC50 in the assay on HeLa stood at 30 nM; with SK-OV-3 it was 30 nM; on Tubulin beta chain, 860 nM.

Take `COc1ccc2[nH]c(C(=O)c3ccccc3N)cc2c1`: the 70% effect level in the assay with Tumor Cell line (IC70) was put at 1.44 µg/mL (≈ 5.41 µM). Besides, the IC50 in the assay on HeLa is 3760 nM; with SK-OV-3, 3760 nM; against Tubulin beta chain, 6700 nM.

On to `CCCc1ccc(C(=O)c2cc3cc(OC)ccc3[nH]2)cc1`, for which the IC50 in the assay with HeLa is more than 10900 nM; in the assay with SK-OV-3 it was more than 10900 nM; against Tubulin beta chain, more than 10000 nM.

The molecule `COc1ccc(C(=O)c2cc3cc(OC)ccc3[nH]2)c(OC)c1` registered an IC70 in the assay with Tumor Cell line of 1.74 µg/mL (≈ 5.59 µM). Further, the 50% inhibitory concentration (IC50) is 100 nM in the assay on HeLa, 1030 nM in the assay on SK-OV-3 and 5600 nM at Tubulin beta chain.

Turning to `COc1ccc2[nH]c(C(=O)c3c(F)cccc3Cl)cc2c1`, the IC50 is more than 10500 nM in the assay on HeLa, more than 10500 nM in the assay with SK-OV-3 and more than 10000 nM against Tubulin beta chain.

On to `COc1cccc(C(=O)c2cc3cc(C)ccc3[nH]2)c1`, for which the IC50 in the assay with HeLa is more than 12100 nM; with SK-OV-3 it was more than 12100 nM; on Tubulin beta chain, more than 10000 nM.

Turning to `COc1ccc2[nH]c(C(=O)c3cccc(C(F)(F)F)c3)cc2c1`, the IC50 in the assay with HeLa amounted to 30 nM; in the assay on SK-OV-3, 30 nM; at Tubulin beta chain it was 1500 nM.

`COc1ccc2[nH]c(C(=O)c3ccccc3[N+](=O)[O-])cc2c1`: the values for the IC50 in the assay with HeLa, in the assay with SK-OV-3 and against Tubulin beta chain were more than 10000 nM, more than 10800 nM and more than 10000 nM, respectively.

Take `CCCC(=O)Oc1cccc(C(=O)c2cc3cc(OC)ccc3[nH]2)c1`: the IC50 with HeLa is 270 nM; with SK-OV-3, 240 nM; against Tubulin beta chain, 850 nM.

Take `COc1ccc2[nH]c(C(=O)c3ccc(C)cc3)cc2c1`: the IC50 in the assay with HeLa turned out to be 380 nM; with SK-OV-3, 1880 nM; on Tubulin beta chain it was 1500 nM.

Consider `COc1ccc2[nH]c(C(=O)c3ccc(F)cc3)cc2c1`, for which the IC50 was 5570 nM in the assay with HeLa and 7430 nM in the assay on SK-OV-3.
